The source made the active and inactive calls. The calls are words filed in the database; no cut-off is given here.
Legend:
Brain = experiment: Antioxidant activity against FeCl3/ascorbic acid-induced lipid peroxidation in rat brain homogenate at 100 uM by TBARS assay; format: functional, tissue-based
Method in brief: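 Fresh rat brain homogenised 10% (w/v) in phosphate buffer pH 7.4. Homogenate was incubated with 20 µM FeCl3 and 100 µM ascorbic acid (final) plus compound (100 uM) or α-tocopherol for 30 min at 37 °C. Thiobarbituric acid/HCl was added, then boiling, n-butanol extraction and A532 read. Values are nmol MDA/10 mg wet tissue from a tetramethoxypropane standard curve; mean ± S.E.M., ≥2 determinations in triplicate.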

[1] = target: Aldo-keto reductase family 1 member B1 (Bos taurus, UniProt P16116); experiment: Inhibition of bovine lens ALR2; set-up: species or system Lens of camera-type eye
Method in brief: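 ALR2 was purified from bovine lens by DE-52 ion exchange and Matrex Orange A affinity chromatography (0.8 U/mg). Assay at 37 °C with 4.67 mM D,L-glyceraldehyde and 0.11 mM NADPH in 0.25 M sodium phosphate pH 6.8, 0.38 M ammonium sulfate and 0.5 mM EDTA, with 1% (v/v) DMSO. IC50 was fitted by nonlinear one-site competition on log dose-inhibition curves from ≥7 concentrations; 95% confidence limits given.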

[2] = target: Aldo-keto reductase family 1 member B1 (Bos taurus) (UniProt P16116); experiment: Inhibition of bovine lens ALR2 at 25 uM; conditions: Lens of camera-type eye

| Compound | Activity (Brain) | IC50 [1] | inhibition [2] |
| --- | --- | --- | --- |
| COc1ccc(/C=C/c2ccc(/C=C3\SC(=O)N(CC(=O)O)C3=O)cc2)cc1 | Active | 250 nM | – |
| Cc1ccc(/C=C/C=C2\SC(=O)N(CC(=O)O)C2=O)cc1 | Active | 1050 nM | – |
| COc1ccc(/C=C/C=C2/SC(=O)NC2=O)cc1 | – | – | 51% |
| O=C(O)CN1C(=O)/C(=C\c2ccc(Oc3ccccc3)cc2)S/C1=N\c1ccccc1 | – | 4400 nM | – |
| Cc1ccc(/C=C/c2ccc(/C=C3\SC(=O)N(CC(=O)O)C3=O)cc2)cc1 | Active | 350 nM | – |
| Cc1ccc(/C=C/C=C2/SC(=O)NC2=O)cc1 | – | – | 46% |
| O=C(O)CN1C(=O)S/C(=C\c2ccc(/C=C/c3ccc(C(F)(F)F)cc3)cc2)C1=O | Active | 1250 nM | – |
| O=C(O)CN1C(=O)S/C(=C\C=C\c2ccc(C(F)(F)F)cc2)C1=O | Active | 300 nM | – |
| O=C(O)CN1C(=O)S/C(=C\c2ccc(Oc3ccccc3)cc2)C1=O | – | 70 nM | – |
| O=C1NC(=O)/C(=C/c2ccc(/C=C/c3ccccc3)cc2)S1 | – | – | inactive |
| O=C1NC(=O)/C(=C\C=C\c2ccccc2)S1 | – | – | 31% |
| COc1ccc(/C=C/C=C2\SC(=O)N(CC(=O)O)C2=O)cc1 | Active | 850 nM | – |
| O=C(O)CN1C(=O)S/C(=C\C=C\c2ccccc2)C1=O | Active | 1320 nM | – |
| O=C(O)CN1C(=O)S/C(=C\c2ccc(/C=C/c3ccccc3)cc2)C1=O | Active | 270 nM | – |
| Cc1ccc(/C=C/c2ccc(/C=C3\SC(=O)NC3=O)cc2)cc1 | – | – | 39% |
| O=C1NC(=O)/C(=C/c2ccc(/C=C/c3ccc(C(F)(F)F)cc3)cc2)S1 | – | – | 29% |
| O=C(O)CN1C(=O)/C(=C\c2ccc3ccccc3c2)S/C1=N\c1ccccc1 | – | 2700 nM | – |
| O=C(O)CN1C(=O)/C(=C\c2ccc(OCc3ccccc3)cc2)S/C1=N\c1ccccc1 | – | 4900 nM | – |
| O=C1NC(=O)/C(=C/C=C/c2ccc(C(F)(F)F)cc2)S1 | – | – | 65% |
| COc1ccc(/C=C/c2ccc(/C=C3\SC(=O)NC3=O)cc2)cc1 | – | – | inactive |

From ChEMBL document CHEMBL1795263, “Identification of 5-arylidene-4-thiazolidinone derivatives endowed with dual activity as aldose reductase inhibitors and antioxidant agents for the treatment of diabetic complications” (Eur J Med Chem, 2011)
